From ChEMBL document CHEMBL1121835, “Synthesis and anxiolytic activity of 6-(substituted-phenyl)-1,2,4-triazolo[4,3-b]pyridazines” (J Med Chem, 1981)
pIC50: −log10 of the molar value. Calls of active or inactive are those of the source. The rule behind the calls is not given here.

Columns and labels:
Rattus norvegicus [1] = experiment: In vivo protection against pentylenetetrazole-induced convulsions in the rat.; assay type: functional
Outline: (§1)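 Rats in groups of 10, food-deprived 24 h, given 4–6 graded doses of compound orally (or ip where noted). PTZ at 23 mg/kg was injected iv into the caudal vein 60 min later. Protection meant no clonic seizure lasting at least 5 s. The number protected was counted and the ED50 estimated.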

Rattus norvegicus [2] = organism: Rattus norvegicus; experiment: Anxiolytic activity for protection against pentylenetetrazole-induced convulsions.; assay type: functional, organism-based; outline: as §1
[3] = molecular target: T1, GABA-A receptor; anion channel (Rattus norvegicus) (UniProt O09028+P15431+P18506+P18508+P19969+P20236+P23574+P23576+P28471+P28473+P30191+P62813+P63079+P63138+Q91ZM7+Q9ES14); experiment: In vitro inhibition of [3H]diazepam binding towards Benzodiazepine receptor at 1 uM; assay type: protein-complex assay
[4] = molecular target: GABA-A receptor; anion channel; experiment: In vitro for inhibition of [3H]diazepam towards Benzodiazepine receptor from rat; assay type: protein-complex assay
Outline: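 Rat frontal cortex homogenized in ice-cold 0.32 M sucrose; crude P2 synaptosomal fraction resuspended in 50 mM Tris-HCl pH 7.4. IC50 read graphically from % inhibition vs log concentration plots.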

Rattus norvegicus [5] = organism: Rattus norvegicus; experiment: Anxiolytic activity for protection against pentylenetetrazole-induced convulsions in experiment 2; assay type: functional; outline: as §1
Rattus norvegicus [6] = organism: Rattus norvegicus; experiment: Anxiolytic activity for protection against pentylenetetrazole-induced convulsions in experiment 1; assay type: functional; settings: Rattus norvegicus; read-out: ED50; outline: as §1
Rattus norvegicus [7] = experiment: Compound was evaluated for anxiolytic activity for protection against pentylenetetrazole-induced convulsions; No activity at 50 mg/Kg; assay type: functional, organism-based; outline: as §1
[8] = molecular target: T1, GABA-A receptor; anion channel (Rattus norvegicus); experiment: In vitro percent inhibition of [3H]diazepam binding to rat GABA-A benzodiazepine receptor at 1 uM; assay type: protein-complex assay
Rattus norvegicus [9] = experiment: Hypotensive activity in saline-loaded spontaneously hypertensive rats following 100 mg/kg p.o. administration.; assay type: functional; set-up: unit not given beside the values; settings: route oral
Outline: (§2)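 Male Okamoto SH rats, about 300 g, gavaged with compound suspended in 2% boiled starch, with 0.9% NaCl loading at 25 mL/kg, at 0 h. An identical dose without saline followed at 24 h. Mean arterial pressure was taken by iliac artery puncture under local lidocaine at 28 h. Values are from one to three rats.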

Rattus norvegicus [10] = experiment: Hypotensive activity evaluated as mean arterial blood pressure (MABP) in saline-loaded spontaneously hypertensive rats dosed (per oral) at 25 mg/kg; assay type: functional; outline: as §2
Rattus norvegicus [11] = organism: Rattus norvegicus; experiment: Compound was evaluated for anxiolytic activity for protection against pentylenetetrazole-induced convulsions in experiment 2; assay type: functional; outline: as §1
Rattus norvegicus [12] = organism: Rattus norvegicus; experiment: Effect on […] seizures at 0.5 hr in rat; assay type: functional
Outline: (§3)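 Rats, oral dosing at three dose levels with six rats per dose; PTZ challenge (23 mg/kg iv, caudal vein) at the stated interval after dosing. Animals scored as protected if free of at least 5 s of uninterrupted clonic seizures. The median effective dose (mg/kg) is reported with its 95% confidence interval.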

Rattus norvegicus [13] = organism: Rattus norvegicus; experiment: Effect on […] seizures at 2 hr in rat; assay type: functional; outline: as §3
Rattus norvegicus [14] = organism: Rattus norvegicus; experiment: Effect on […] seizures at 5 hr in rat; assay type: functional; outline: as §3
Rattus norvegicus [15] = organism: Rattus norvegicus; experiment: Effect on […] seizures at 6 hr in rat; assay type: functional; outline: as §3
Rattus norvegicus [16] = organism: Rattus norvegicus; experiment: Effect on […] seizures at 4 hr in rat; assay type: functional; outline: as §3
Rattus norvegicus [17] = organism: Rattus norvegicus; experiment: Effect on […] seizures at 7 hr in rat; assay type: functional; outline: as §3
Rattus norvegicus [18] = organism: Rattus norvegicus; experiment: Effect on […] seizures at 1 hr in rat; assay type: functional; outline: as §3
Rattus norvegicus [19] = organism: Rattus norvegicus; experiment: Effect on […] seizures at 3 hr in rat; assay type: functional; outline: as §3
Rattus norvegicus [20] = organism: Rattus norvegicus; experiment: Average reduction in blood pressure over control (4 rats) at 2 hr in spontaneous hypertensive rats; assay type: functional
Outline: (§4)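 Conscious cannulated male Okamoto SH rats, 300–350 g, dosed po with vehicle (2% boiled starch) or compound at 1, 5, 10 and 25 mg/kg. A second po dose was given 20 h later, and pressure was recorded continuously for 4 h. The value is the mean reduction against controls at 2 and 4 h, n = 4.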

Rattus norvegicus [21] = organism: Rattus norvegicus; experiment: Average reduction in blood pressure over control (4 rats) at 4 hr in spontaneous hypertensive rats; assay type: functional; outline: as §4
Rattus norvegicus [22] = experiment: Compound was evaluated for anxiolytic activity for protection against pentylenetetrazole-induced convulsions; No activity at 50 mg/kg; assay type: functional, organism-based; set-up: dose 50 mg/kg; outline: as §1

## CN1C(=O)CN=C(c2ccccc2)c2cc(Cl)ccc21 [DIAZEPAM]
Rattus norvegicus [1]
  ED50: 1.8 mg/kg

## c1ccc(-c2ccc3nnc(-c4ccccc4)n3n2)cc1
Rattus norvegicus [2]
  ED50: inactive
[3]
  inhibition: 74%

## CNC1=Nc2ccc(Cl)cc2C(c2ccccc2)=[N+]([O-])C1 [CHLORDIAZEPOXIDE]
[4]
  pIC50: 6.61
[3]
  inhibition: 75%
Rattus norvegicus [1]
  ED50: 1.7 mg/kg

## COCc1nnc2ccc(-c3ccccc3)nn12
Rattus norvegicus [5]
  ED50: 6.4 mg/kg
Rattus norvegicus [6]
  ED50: 9.5 mg/kg
[3]
  inhibition: < 10%

## ClCc1nnc2ccc(-c3ccccc3)nn12
Rattus norvegicus [7]
  ED50: inactive
[3]
  inhibition: 45%
[8]
  inhibition: 47%

## FC(F)(F)c1nnc2ccc(-c3ccccc3)nn12
Rattus norvegicus [5]
  ED50: 18 mg/kg
Rattus norvegicus [6]
  ED50: 15 mg/kg

## Cc1nnc2ccc(-c3ccccc3F)nn12
[4]
  pIC50: 5.13
[3]
  inhibition: 37%
Rattus norvegicus [1]
  ED50: 10.4 mg/kg

## Cc1nnc2ccc(-c3ccccc3)nn12
Rattus norvegicus [5]
  ED50: 2.9 mg/kg
[4]
  pIC50: 6.20
Rattus norvegicus [6]
  ED50: 2.3 mg/kg
[3]
  inhibition: 55%

## FC(F)(F)c1cccc(-c2ccc3nncn3n2)c1
[4]
  pIC50: 6.04
Rattus norvegicus [6]
  ED50: 4.5 mg/kg
Rattus norvegicus [9]
  MABP: 90
[3]
  inhibition: 55%
Rattus norvegicus [10]
  MABP: 117
Rattus norvegicus [11]
  ED50: 2.5 mg/kg

## Cc1nnc2ccc(-c3cccc(C(F)(F)F)c3)nn12 [CI-218872]
Rattus norvegicus [12]
  ED50: 0.5 mg/kg
Rattus norvegicus [5]
  ED50: 1.1 mg/kg
Rattus norvegicus [13]
  ED50: 0.7 mg/kg
[4]
  pIC50: 6.94
Rattus norvegicus [14]
  ED50: 1.7 mg/kg
Rattus norvegicus [15]
  ED50: 2 mg/kg
Rattus norvegicus [6]
  ED50: 1.7 mg/kg
Rattus norvegicus [16]
  ED50: 1.8 mg/kg
Rattus norvegicus [17]
  ED50: 2.5 mg/kg
Rattus norvegicus [18]
  ED50: 0.6 mg/kg
Rattus norvegicus [19]
  ED50: 1 mg/kg
[3]
  inhibition: 77%

## FC(F)(F)c1ccc(-c2ccc3nncn3n2)cc1
Rattus norvegicus [9]
  MABP: 85
Rattus norvegicus [20]
  BP: -15 mmHg
[3]
  inhibition: 21%
Rattus norvegicus [10]
  MABP: 136
Rattus norvegicus [1]
  ED50: 5.8 mg/kg
Rattus norvegicus [21]
  BP: -12 mmHg

## Fc1ccccc1-c1ccc2nncn2n1
Rattus norvegicus [9]
  MABP: 112
[3]
  inhibition: 16%
Rattus norvegicus [1]
  ED50: 17 mg/kg

## CCc1nnc2ccc(-c3ccccc3)nn12
Rattus norvegicus [22]
  ED50: inactive

## CCCC(C)(COC(N)=O)COC(N)=O
[3]
  inhibition: 1.8%

## Cc1cc2nnc(C)n2nc1-c1cccc(F)c1
Rattus norvegicus [2]
  ED50: inactive
[3]
  inhibition: < 10%

## Cc1nnc2ccc(-c3cccc([N+](=O)[O-])c3)nn12
[3]
  inhibition: 53%
Rattus norvegicus [1]
  ED50: 11.6 mg/kg

## Nc1cccc(-c2ccc3nncn3n2)c1
Rattus norvegicus [5]
  ED50: 16.6 mg/kg
Rattus norvegicus [6]
  ED50: 15 mg/kg
[3]
  inhibition: 32%

## Cc1cccc(-c2ccc3nnc(C)n3n2)c1
[3]
  inhibition: 68%
Rattus norvegicus [1]
  ED50: ~50 mg/kg

## Cc1nnc2ccc(-c3ccccc3Cl)nn12
Rattus norvegicus [9]
  MABP: 123
[3]
  inhibition: < 10%
Rattus norvegicus [1]
  ED50: 14 mg/kg

## Cc1nnc2ccc(-c3cccc(N)c3)nn12
[4]
  pIC50: 6.29
[3]
  inhibition: 60%
[8]
  inhibition: 58%
Rattus norvegicus [1]
  ED50: 12 mg/kg

## Cl.Clc1cccc(Cl)c1NC1=NCCN1 [CLONIDINE HYDROCHLORIDE]
Rattus norvegicus [9]
  MABP: 102

## Cc1nnc2ccc(-c3cccc(Cl)c3)nn12
Rattus norvegicus [5]
  ED50: 4.8 mg/kg
[4]
  pIC50: 6.15
Rattus norvegicus [6]
  ED50: 8 mg/kg
[3]
  inhibition: 60%
[8]
  inhibition: 61%

## Cc1cccc(-c2ccc3nncn3n2)c1
Rattus norvegicus [1]
  ED50: ~50 mg/kg

## Fc1cccc(-c2ccc3nncn3n2)c1
Rattus norvegicus [1]
  ED50: 5.5 mg/kg

## Cc1cc2nncn2nc1-c1ccc(F)cc1
Rattus norvegicus [2]
  ED50: inactive
Rattus norvegicus [9]
  MABP: 105

## COc1ccc(-c2ccc3nnc(C)n3n2)cc1
Rattus norvegicus [2]
  ED50: inactive

## CCCc1nnc2ccc(-c3ccccc3)nn12
Rattus norvegicus [9]
  MABP: 110
[3]
  inhibition: 38%
Rattus norvegicus [10]
  MABP: 145

## CCCc1nnc2ccc(-c3cccc(C(F)(F)F)c3)nn12
Rattus norvegicus [2]
  ED50: inactive
Rattus norvegicus [9]
  MABP: 112
Rattus norvegicus [10]
  MABP: 165

## CCc1nnc2ccc(-c3cccc(C(F)(F)F)c3)nn12
[4]
  pIC50: 6.55
[3]
  inhibition: 73%
Rattus norvegicus [1]
  ED50: 24 mg/kg

## Cc1cccc(-c2ccc3nnc(C(F)(F)F)n3n2)c1
Rattus norvegicus [7]
  ED50: inactive
